In ChEMBL document CHEMBL1140894, “Non-vanillyl resiniferatoxin analogues as potent and metabolically stable transient receptor potential vanilloid 1 agonists” (Bioorg Med Chem, 2009):
Activity calls are given as the source filed them. No cut-off for these calls is given here.

Key:
[1] = biological target: T1, Transient receptor potential cation channel subfamily V member 1 (Rattus norvegicus, UniProt O35433); assay: Agonist activity at rat TRPV1 receptor expressed in CHO cells assessed as calcium uptake; assay type: functional, cell-based
[2] = biological target: T1, Transient receptor potential cation channel subfamily V member 1; assay: Displacement of [3H]RTX form rat TRPV1 receptor expressed in CHO/VR1 cell system; assay type: cell-based
[3] = biological target: Transient receptor potential cation channel subfamily V member 1 (Rattus norvegicus) (UniProt O35433); assay: Agonist activity at rat TRPV1 receptor expressed in CHO cells assessed as calcium uptake relative to capsaicin; assay type: functional, cell-based
[4] = biological target: Transient receptor potential cation channel subfamily V member 1 (Rattus norvegicus) (UniProt O35433); assay: Activity at rat TRPV1 receptor expressed in CHO cells assessed as changes in intracellular calcium levels at 75 pM by calcium imaging; assay type: cell-based
[5] = Metabolic stability in Sprague-Dawley rat liver microsomes at 10 ug/mL after 60 mins by HPLC; assay type: ADME, Microsome; conditions: read-out: Stability
[6] = Metabolic stability in Sprague-Dawley rat plasma at 10 ug/mL after 240 mins by HPLC; assay type: ADME, cell-free; conditions: read-out: Stability
Outline: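 Compound added to pre-warmed rat plasma to a final 10 μg/mL and incubated 240 min. Stopped with methanol at 0 and 240 min and quantified by LC-MS. Expressed as percent of initial concentration remaining.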

T1 sequence (O35433 whole entry): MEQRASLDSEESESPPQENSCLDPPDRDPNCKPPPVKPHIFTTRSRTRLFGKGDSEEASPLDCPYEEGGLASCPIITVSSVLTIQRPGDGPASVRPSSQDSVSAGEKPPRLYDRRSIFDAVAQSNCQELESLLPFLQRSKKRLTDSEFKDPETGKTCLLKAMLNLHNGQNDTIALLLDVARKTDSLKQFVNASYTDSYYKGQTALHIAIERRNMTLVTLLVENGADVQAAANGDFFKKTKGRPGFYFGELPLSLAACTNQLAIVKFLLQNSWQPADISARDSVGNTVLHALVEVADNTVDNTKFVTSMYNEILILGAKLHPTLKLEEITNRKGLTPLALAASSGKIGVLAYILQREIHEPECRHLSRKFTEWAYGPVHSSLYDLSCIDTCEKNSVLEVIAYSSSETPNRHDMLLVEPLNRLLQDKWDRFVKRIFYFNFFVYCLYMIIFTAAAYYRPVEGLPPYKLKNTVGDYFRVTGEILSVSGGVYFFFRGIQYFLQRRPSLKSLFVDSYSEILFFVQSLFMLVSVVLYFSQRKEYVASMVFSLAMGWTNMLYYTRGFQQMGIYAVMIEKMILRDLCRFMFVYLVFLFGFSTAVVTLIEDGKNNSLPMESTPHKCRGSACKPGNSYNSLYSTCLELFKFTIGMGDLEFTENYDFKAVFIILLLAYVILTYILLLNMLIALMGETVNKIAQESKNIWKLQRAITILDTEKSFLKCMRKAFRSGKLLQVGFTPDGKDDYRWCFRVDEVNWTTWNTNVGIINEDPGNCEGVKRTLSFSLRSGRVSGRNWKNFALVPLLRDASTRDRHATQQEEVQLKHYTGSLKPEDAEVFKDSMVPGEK
Transient receptor potential cation channel subfamily V member 1 (Rattus norvegicus), sequence (O35433 whole entry): as above

## C=C(C)[C@@]12C[C@@H](C)[C@@]34OC(Cc5ccccc5)(O[C@@H]1[C@@H]3C=C(COC(=O)Cc1ccc(NS(C)(=O)=O)cc1)C[C@]1(O)C(=O)C(C)=C[C@@H]41)O2
[1]
  EC50: 1.78 nM
[2]
  Ki: 6.81 nM

## C=C(C)[C@@]12C[C@@H](C)[C@@]34OC(Cc5ccccc5)(O[C@@H]1[C@@H]3C=C(COC(=O)Cc1ccc(F)cc1)C[C@]1(O)C(=O)C(C)=C[C@@H]41)O2
[1]
  EC50: 3.88 nM
[2]
  Ki: 3.1 nM

## C=C(C)[C@@]12C[C@@H](C)[C@@]34OC(Cc5ccccc5)(O[C@@H]1[C@@H]3C=C(COC(=O)Cc1cccc(F)c1F)C[C@]1(O)C(=O)C(C)=C[C@@H]41)O2
[1]
  EC50: 9.1 nM
[2]
  Ki: 3.53 nM

## C=C(C)[C@@]12C[C@@H](C)[C@@]34OC(Cc5ccccc5)(O[C@@H]1[C@@H]3C=C(COC(=O)Cc1cccc(F)c1)C[C@]1(O)C(=O)C(C)=C[C@@H]41)O2
[1]
  EC50: 1.92 nM
[2]
  Ki: 2.4 nM

## C=C(C)[C@@]12C[C@@H](C)[C@@]34OC(Cc5ccccc5)(O[C@@H]1[C@@H]3C=C(COC(=O)Cc1cc(F)cc(F)c1)C[C@]1(O)C(=O)C(C)=C[C@@H]41)O2
[1]
  EC50: 59 nM
[2]
  Ki: 8.3 nM

## C=C(C)[C@@]12C[C@@H](C)[C@@]34OC(Cc5ccccc5)(O[C@@H]1[C@@H]3C=C(COC(=O)Cc1cc(F)ccc1F)C[C@]1(O)C(=O)C(C)=C[C@@H]41)O2
[1]
  EC50: 4.21 nM
[2]
  Ki: 0.4 nM

## C=C(C)[C@@]12C[C@@H](C)[C@@]34OC(Cc5ccccc5)(O[C@@H]1[C@@H]3C=C(COC(=O)Cc1c(F)c(F)c(F)c(F)c1F)C[C@]1(O)C(=O)C(C)=C[C@@H]41)O2
[3]
  Activity: 23%
[2]
  Ki: 135 nM

## C=C(C)[C@@]12C[C@@H](C)[C@@]34OC(Cc5ccccc5)(O[C@@H]1[C@@H]3C=C(COC(=O)Cc1ccc(NS(C)(=O)=O)c(F)c1)C[C@]1(O)C(=O)C(C)=C[C@@H]41)O2
[1]
  EC50: 2.45 nM
[2]
  Ki: 0.84 nM

## C=C(C)[C@]12C[C@@H](C)[C@@]34O[C@](Cc5ccccc5)(O[C@@H]1[C@@H]3C=C(COC(=O)Cc1ccc(O)c(OC)c1)C[C@]1(O)C(=O)C(C)=C[C@@H]41)O2 [RESINIFERATOXIN]
[1]
  EC50: 0.27 nM
[4]
  Activity: Active
[5]
  remaining at 1 h, 10 ug/mL: 57.6%
[6]
  remaining at 4 h, 10 ug/mL: 71.7%
[2]
  Ki: 0.0426 nM

## C=C(C)[C@@]12C[C@@H](C)[C@@]34OC(Cc5ccccc5)(O[C@@H]1[C@@H]3C=C(COC(=O)Cc1ccc(NS(C)(=O)=O)c(OC)c1)C[C@]1(O)C(=O)C(C)=C[C@@H]41)O2
[1]
  EC50: 0.106 nM
[5]
  remaining at 1 h, 10 ug/mL: 81.4%
[6]
  remaining at 4 h, 10 ug/mL: 90.8%
[2]
  Ki: 0.228 nM

## C=C(C)[C@@]12C[C@@H](C)[C@@]34OC(Cc5ccccc5)(O[C@@H]1[C@@H]3C=C(COC(=O)Cc1c(F)cccc1F)C[C@]1(O)C(=O)C(C)=C[C@@H]41)O2
[1]
  EC50: 11.3 nM
[2]
  Ki: 2.69 nM

## C=C(C)[C@@]12C[C@@H](C)[C@@]34OC(Cc5ccccc5)(O[C@@H]1[C@@H]3C=C(COC(=O)Cc1ccccc1F)C[C@]1(O)C(=O)C(C)=C[C@@H]41)O2
[1]
  EC50: 4.65 nM

## C=C(C)[C@@]12C[C@@H](C)[C@@]34OC(Cc5ccccc5)(O[C@@H]1[C@@H]3C=C(COC(=O)Cc1ccc(F)c(F)c1)C[C@]1(O)C(=O)C(C)=C[C@@H]41)O2
[1]
  EC50: 5.5 nM
[2]
  Ki: 0.98 nM

## C=C(C)[C@@]12C[C@@H](C)[C@@]34OC(Cc5ccccc5)(O[C@@H]1[C@@H]3C=C(COC(=O)Cc1ccc(F)cc1F)C[C@]1(O)C(=O)C(C)=C[C@@H]41)O2
[1]
  EC50: 1.8 nM
[5]
  remaining at 1 h, 10 ug/mL: 57.9%
[6]
  remaining at 4 h, 10 ug/mL: 88.3%
[2]
  Ki: 0.89 nM

## C=C(C)[C@@]12C[C@@H](C)[C@@]34OC(Cc5ccccc5)(O[C@@H]1[C@@H]3C=C(CNC(=O)Cc1ccc(NS(C)(=O)=O)cc1)C[C@]1(O)C(=O)C(C)=C[C@@H]41)O2
[1]
  EC50: 375 nM
[2]
  Ki: 320 nM
